Measurements: publication PMC5720529 (Kidney International Reports, 2016)
Like-named read-outs stand apart in the source and are kept apart here.

How the values were obtained:
[1] = Kinetic model 2 fitted simultaneously to hemodialysis conditions 2 and 3; format: in vitro ADME, bovine
How it was run: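 Kinetic model 2, an extension of the whole-blood model, was fitted simultaneously to etelcalcetide amounts in reservoirs A and B from all three hemodialysis conditions, using one rate-constant set. Each point was the mean of triplicate samples. Conjugation/deconjugation constants (kc, kdc, kb, kdb) were fixed from model 1; kAB and kBA are forward and reverse dialysis-clearance constants between reservoirs.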

[2] = In vitro hemodialysis, condition 1: buffered aqueous solution; format: in vitro ADME
How it was run: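 Closed-loop in vitro hemodialysis on an Optiflux dialyzer at ambient temperature (~22 °C). Reservoir A held 0.5 L dialysate and no blood; 5 L dialysate was pumped countercurrent from reservoir B. [14C]etelcalcetide plus urea, creatinine and vitamin B12 controls went into reservoir A, with pumps started at once. Both reservoirs were sampled over 2 h for radioactivity and etelcalcetide (acidified, 1% formic acid), then a 20-min Solvable washout.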

[3] = Whole-blood incubations with etelcalcetide and SAPC; format: in vitro ADME; details: human whole blood; for sum total of monitored products as % of total M11: etelcalcetide 5 μM
How it was run: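 Pooled human whole blood (healthy volunteers, n = 3) was incubated in duplicate with [14C]etelcalcetide, unlabelled etelcalcetide or SAPC for up to 6 h at 37 °C, then centrifuged; plasma was acidified with 1% formic acid. TCEP reduction gave total M11; M13 was estimated from the M10 standard curve. Model 1 was fitted by maximum likelihood to duplicate means.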

[4] = close to the hematocrit value; cited from earlier work
[5] = Non-covalent plasma protein binding in bovine blood; format: in vitro ADME; details: data not shown
[6] = CKD patients on hemodialysis; cited from earlier work
[7] = human blood; cited from earlier work
[8] = format: in vitro ADME, bovine
How it was run: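 Same closed-loop dialyzer setup, with reservoir A holding 0.5 L bovine whole blood warmed to 37 °C. Hemodialysis began immediately after [14C]etelcalcetide and urea, creatinine and vitamin B12 controls were spiked in. Sodium heparin (100 U) was added every 30 min. Both reservoirs were sampled over 2 h for radioactivity and etelcalcetide (formic-acid acidified). Dialyzer-bound material was recovered by 20-min Solvable circulation at 50 ml/min.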

[9] = format: in vitro ADME; details: condition 3, bovine whole blood, with 3-hour preincubation at 37 °C
How it was run: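 Bovine whole blood (0.5 L) spiked with [14C]etelcalcetide was preincubated 3 h at 37 °C before closed-loop dialysis (QB 50 ml/min, QD 250 ml/min, countercurrent, 5 L dialysate). Heparin (100 U) was added hourly. Reservoirs A and B were sampled for radioactivity and etelcalcetide, followed by a Solvable washout of the dialyzer.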

[10] = cited from earlier work

## CC(=O)N[C@H](CSSC[C@H](N)C(=O)O)C(=O)N[C@H](C)C(=O)N[C@H](CCCNC(=N)N)C(=O)N[C@H](CCCNC(=N)N)C(=O)N[C@H](CCCNC(=N)N)C(=O)N[C@H](C)C(=O)N[C@H](CCCNC(=N)N)C(N)=O [etelcalcetide, Etelcalcetide]
[1]; conditions 2 and 3, presence of bovine blood
  hemodialysis clearance as % of blood flow rate: ~70%
[1]; conditions 2 and 3, presence of bovine blood, from kAB, QB 50 ml/min
  hemodialysis clearance: 36 mL/min
[1]; in vitro hemodialysis, bovine blood vs dialysate
  elimination rate constant in blood as % of that in the absence of blood: 60%
[1]; model 2 fit, conditions 2 and 3, bovine blood, mean of triplicate samples
  kBA, reverse rate constant of hemodialysis clearance, reservoir B to A: 0.0364 min^–1
[2]; comparison of dialytic rate constant with kc
  hemodialysis clearance rate relative to biotransformation (conversion to SAPC): > 16 fold
[2]; condition 1, absence of blood, from kAB, QB 50 ml/min, QD 250 ml/min
  hemodialysis clearance: 59 mL/min
[2]; model 2 fit, condition 1, absence of blood, mean of triplicate samples
  kBA, reverse rate constant of hemodialysis clearance, reservoir B to A: 0.00932 min^–1
[3]; [14C]etelcalcetide 10 μM, up to 6 hours, LC-14C-HRMS
  [14C]etelcalcetide biotransformation at 25 °C compared with 37 °C: slower
[3]; 37 °C, at 1 hour
  sum total of monitored products as % of total M11: Approximately 90%
[3]; 37 °C, at 6 hours
  sum total of monitored products as % of total M11: 77%
[3]; model 1 fit (ADAPT 5), 37 °C, mean of duplicate samples
  kdc, rate constant of disulfide exchange SAPC to etelcalcetide (deconjugation): 0.00038 min^–1
[4]
  blood-to-plasma ratio: ~0.5
[5]
  bound non-covalently to plasma proteins: 40%
[6]
  plasma half-life: > 170 h
[7]
  Non-covalent binding to plasma proteins: ~50%
[8]; condition 2, Solvable washout after 2-hour hemodialysis
  14C recovered during the washout period (% of the spiked dose): 0.2 % of the spiked dose
[8]; condition 2, bovine whole blood, no preincubation, 2.1 μM, LC-MS/MS
  intact etelcalcetide dialyzed in the first 15 minutes: 57%
[9]
  proportion of the dose eliminated in 2 hours: 24%
[10]
  permeability: very low

## vitamin B12 [reference compound]
[8]; condition 2, at 15 minutes, LC-MS/MS
  dose remaining in bovine blood: 44%
[8]; condition 2, at 120 minutes, LC-MS/MS
  dose remaining in bovine blood: 8%
